In ChEMBL document CHEMBL1137151, “Novel factor Xa inhibitors based on a 2-carboxyindole scaffold: SAR of P4 substituents in combination with a neutral P1 ligand” (Bioorg Med Chem Lett, 2004):

Columns and labels:
Prothrombin [1] = target: T1, Prothrombin (Homo sapiens, UniProt P00734); assay: Concentration required to double plasma clotting prothrombin time; type: functional, cell-free
Outline: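 Standard plasma coagulation assays, APTT and PT respectively. The value is the inhibitor concentration that doubles plasma clotting time.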

Prothrombin [2] = target: T1, Prothrombin; assay: Inhibitory concentration in dilute prothrombin time assay; type: functional
Outline: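 Dilute prothrombin time assay, run as PT with diluted thromboplastin reagent. The value is the inhibitor concentration giving 50% inhibition of dPT.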

Trypsin = Trypsin (Homo sapiens, UniProt P07477+P07478+P35030); assay: Inhibitory activity against coagulation factor trypsin; type: protein assay
Prothrombin [3] = target: T1, Prothrombin; assay: Inhibitory activity against coagulation factor II (thrombin)
[4] = target: Tissue-type plasminogen activator (Homo sapiens, UniProt P00750); assay: Inhibitory activity against human tissue plasminogen activator
Coagulation factor X = Coagulation factor X (Homo sapiens, UniProt P00742); assay: Inhibitory activity against serine protease factor Xa
Sequence of Coagulation factor X (P00742 41-179 limits assumed): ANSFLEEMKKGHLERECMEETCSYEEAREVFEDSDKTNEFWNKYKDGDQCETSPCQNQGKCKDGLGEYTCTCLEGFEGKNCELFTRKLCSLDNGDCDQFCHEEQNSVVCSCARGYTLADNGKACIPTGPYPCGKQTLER
Sequence of Coagulation factor X (P00742 235-488 limits assumed): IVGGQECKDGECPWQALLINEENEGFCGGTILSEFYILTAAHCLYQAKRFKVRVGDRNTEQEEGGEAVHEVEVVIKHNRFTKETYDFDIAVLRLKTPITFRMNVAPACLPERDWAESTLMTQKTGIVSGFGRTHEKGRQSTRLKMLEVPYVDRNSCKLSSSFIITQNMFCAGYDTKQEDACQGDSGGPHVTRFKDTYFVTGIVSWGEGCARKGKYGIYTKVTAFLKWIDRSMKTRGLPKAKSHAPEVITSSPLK

Sequence of Tissue-type plasminogen activator (P00750 whole entry): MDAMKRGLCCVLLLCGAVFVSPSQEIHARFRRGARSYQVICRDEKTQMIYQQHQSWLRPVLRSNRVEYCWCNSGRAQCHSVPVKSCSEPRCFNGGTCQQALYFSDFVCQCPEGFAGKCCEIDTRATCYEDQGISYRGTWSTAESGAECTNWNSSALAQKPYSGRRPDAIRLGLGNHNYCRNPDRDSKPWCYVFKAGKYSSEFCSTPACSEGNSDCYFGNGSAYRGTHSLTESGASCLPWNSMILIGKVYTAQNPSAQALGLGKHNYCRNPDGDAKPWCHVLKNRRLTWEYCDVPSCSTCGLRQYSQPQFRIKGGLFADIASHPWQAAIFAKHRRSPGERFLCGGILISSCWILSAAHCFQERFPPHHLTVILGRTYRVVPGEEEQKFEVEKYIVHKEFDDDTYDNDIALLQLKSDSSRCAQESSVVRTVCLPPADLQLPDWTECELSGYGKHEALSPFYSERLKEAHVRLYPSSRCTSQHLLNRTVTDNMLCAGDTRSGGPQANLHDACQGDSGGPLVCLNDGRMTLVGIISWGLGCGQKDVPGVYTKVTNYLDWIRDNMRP

Concentration (Prothrombin [1]) [µM]	IC50 (Prothrombin [2]) [µM]	Ki (Trypsin) [µM]	Ki (Prothrombin [3]) [µM]	Ki [4] [µM]	Ki (Coagulation factor X) [µM]	SMILES
13.7	0.62	> 100	> 10	> 100	–	CC(C)N1CC[C@@H](NC(=O)c2cc3ccccc3n2Cc2cc(-c3ccc(Cl)s3)on2)C1
6.2	0.37	> 100	> 10	> 100	0.012	O=C(NC1CN(c2ccncc2)C1)c1cc2ccccc2n1Cc1cc(-c2ccc(Cl)s2)on1
–	–	–	–	–	0.839	CC(C)N1CC(CNC(=O)c2cc3ccccc3n2Cc2cc(-c3ccc(Cl)s3)on2)C1
–	–	–	–	–	2.9	O=C(c1cc2ccccc2n1Cc1cc(-c2ccc(Cl)s2)on1)N1CCC(Oc2ccncc2)CC1
–	–	–	–	–	0.106	O=C(NC1CCN(C2CCCCC2)CC1)c1cc2ccccc2n1Cc1cc(-c2ccc(Cl)s2)on1
–	–	–	–	–	0.161	CC(C)N1CCC(CNC(=O)c2cc3ccccc3n2Cc2cc(-c3ccc(Cl)s3)on2)CC1
–	–	–	–	–	0.125	CS(=O)(=O)N1CCC(NC(=O)c2cc3ccccc3n2Cc2cc(-c3ccc(Cl)s3)on2)CC1
–	–	–	–	–	0.095	O=C(NC1CCN(C2CCOCC2)CC1)c1cc2ccccc2n1Cc1cc(-c2ccc(Cl)s2)on1
5.41	0.42	> 100	2.76	> 100	–	CC(C)N1CCC(NC(=O)c2cc3ccccc3n2Cc2cc(-c3ccc(Cl)s3)on2)CC1
–	–	–	–	–	0.071	O=C(NC1CCN(C2CCCC2)CC1)c1cc2ccccc2n1Cc1cc(-c2ccc(Cl)s2)on1
–	–	–	–	–	0.225	CC(C)N1CC(NC(=O)c2cc3ccccc3n2Cc2cc(-c3ccc(Cl)s3)on2)C1
5.78	0.19	> 100	3.16	64	–	O=C(c1cc2ccccc2n1Cc1cc(-c2ccc(Cl)s2)on1)N1CCC(Nc2ccncc2)CC1
19.6	1.79	> 100	8.22	> 100	–	O=C(NC1CCN(C2CC2)CC1)c1cc2ccccc2n1Cc1cc(-c2ccc(Cl)s2)on1
9.02	0.37	> 100	> 10	> 100	–	CCN1CCC(NC(=O)c2cc3ccccc3n2Cc2cc(-c3ccc(Cl)s3)on2)CC1
6.04	0.23	> 100	> 10	> 100	–	O=C(NC1CCN(c2ccncc2)CC1)c1cc2ccccc2n1Cc1cc(-c2ccc(Cl)s2)on1
30.7	1.55	> 100	> 10	> 100	–	CN1CCC(NC(=O)c2cc3ccccc3n2Cc2cc(-c3ccc(Cl)s3)on2)CC1
–	–	–	–	–	0.345	CC(C)CN1CC(NC(=O)c2cc3ccccc3n2Cc2cc(-c3ccc(Cl)s3)on2)C1
15.6	1.56	–	–	–	–	CCCN1CCC(NC(=O)c2cc3ccccc3n2Cc2cc(-c3ccc(Cl)s3)on2)CC1
